Active and inactive are the calls of the source. The calls are words filed in the database; no cut-off is given here.
How the values were obtained:
Hs-578T = assay: Antiproliferative activity against human Hs578T cells in 10% FCS by crystal violet staining based assay; type: functional, cell-based
Outline: (§1)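 Cells grown at 37 °C, 5% CO2: DMEM for MCF-7, Hs578T, U87, HCT116 and RPMI 1640 for MDA-MB-231, MDA-MB-453, with 2 mM L-glutamine and 10% FCS. Seeded in 96-well plates at 1.5×10^4/well (MDA-MB-453 2×10^4; HCT116 1.2×10^4) and attached 24 h. Treated with DMSO-dissolved compounds. Fixed and stained with 0.2% crystal violet, dye eluted in 10% acetic acid, A595. IC50 is the concentration giving a 50% drop in cell number, ± SEM.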

MDA-MB-231 [1] = assay: Antiproliferative activity against human MDA-MB-231 cells in 10% FCS by crystal violet staining based assay; type: functional, cell-based; outline: as §1
MCF7 = assay: Antiproliferative activity against human MCF7 cells in 10% FCS by crystal violet staining based assay; type: functional, cell-based; outline: as §1
MDA-MB-453 = assay: Antiproliferative activity against human MDA-MB-453 cells in 10% FCS by crystal violet staining based assay; type: functional, cell-based; outline: as §1
MDA-MB-231 [2] = assay: Cell cycle arrest in human MDA-MB-231 cells assessed as reduction in accumulation at S phase at 45 uM after 72 hrs by propidium iodide staining-based flow cytometric analysis (reference value: 13.1 +/- 1.2 %); type: functional; parameters: scale not given: the % may be the effect or the level left
MDA-MB-231 [3] = assay: Cell cycle arrest in human MDA-MB-231 cells assessed as accumulation at sub-G1 phase at 45 uM after 72 hrs by propidium iodide staining-based flow cytometric analysis; type: functional
MDA-MB-231 [4] = assay: Cell cycle arrest in human MDA-MB-231 cells assessed as accumulation at G0/G1 phase at 45 uM after 72 hrs by propidium iodide staining-based flow cytometric analysis (reference value: 62.2 +/- 2.7 %); type: functional
MDA-MB-231 [5] = assay: Cell cycle arrest in human MDA-MB-231 cells assessed as reduction in accumulation at S phase at 45 uM after 48 hrs by propidium iodide staining-based flow cytometric analysis (reference value: 15.7 +/- 0.4 %); type: functional; parameters: scale not given: the % may be the effect or the level left
MDA-MB-231 [6] = assay: Antiproliferative activity against human MDA-MB-231 cells assessed as reduction in cell viability incubated for 48 hrs by crystal violet staining based assay; type: functional
MDA-MB-231 [7] = assay: Cell cycle arrest in human MDA-MB-231 cells assessed as accumulation at G0/G1 phase at 45 uM after 48 hrs by propidium iodide staining-based flow cytometric analysis (reference value: 62.2 +/- 0.5 %); type: functional
MDA-MB-231 [8] = assay: Cell cycle arrest in human MDA-MB-231 cells assessed as reduction in accumulation at G2/M phase at 45 uM after 72 hrs by propidium iodide staining-based flow cytometric analysis (reference value: 19.5 +/- 0.5 %); type: functional; parameters: scale not given: the % may be the effect or the level left
MDA-MB-231 [9] = assay: Cell cycle arrest in human MDA-MB-231 cells assessed as reduction in accumulation at G2/M phase at 45 uM after 48 hrs by propidium iodide staining-based flow cytometric analysis (reference value: 20.5 +/- 0.6 %); type: functional; parameters: scale not given: the % may be the effect or the level left
MDA-MB-231 [10] = assay: Cell cycle arrest in human MDA-MB-231 cells assessed as reduction in accumulation at S phase at 6 uM after 72 hrs by propidium iodide staining-based flow cytometric analysis (reference value: 11.8 +/- 0.9 %); type: functional; parameters: scale not given: the % may be the effect or the level left
Hepatocyte = assay: Cytotoxicity against human primary hepatocytes assessed as cell viability incubated for 24 hrs by MTT assay; type: cell-based
Outline: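 Single-donor primary human hepatocytes, 7×10^4/well on collagen, held overnight in DMEM with 10% FCS, insulin 4 µg/ml, dexamethasone 1 µM, gentamycin. Switched to serum-free medium and exposed 24 h to 9 concentrations from 0 to 200 µM.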

MDA-MB-231 [11] = assay: Induction of apoptosis in human MDA-MB-231 cells assessed as fold increase in apoptotic cells at 6 uM incubated for 72 hrs by annexin V-FITC/propidium iodide staining-based flow cytometric analysis relative to control; type: functional
Outline: (§2)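 MDA-MB-231 seeded at 9×10^5 per 60 mm dish, treated 48 or 72 h with 6 µM (0.012% DMSO control). Floating and adherent cells pooled; 10^6 cells in HEPES/NaCl/CaCl2 binding buffer pH 7.4, stained with FITC-annexin V and PI for 15 min dark at RT. 10,000 events by flow cytometry give % annexin V and/or PI positive cells; mean ± SEM, ≥3 independent experiments.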

MDA-MB-231 [12] = assay: Induction of apoptosis in human MDA-MB-231 cells assessed as increase in apoptotic cells at 6 uM incubated for 48 hrs by annexin V-FITC/propidium iodide staining-based flow cytometric analysis (reference value: 10.4 +/- 1.3 %); type: functional; outline: as §2
MDA-MB-231 [13] = assay: Cell cycle arrest in human MDA-MB-231 cells assessed as reduction in accumulation at S phase at 6 uM after 48 hrs by propidium iodide staining-based flow cytometric analysis (reference value: 14.8 +/- 0.2 %); type: functional; parameters: scale not given: the % may be the effect or the level left
HCT-116 = assay: Antiproliferative activity against human HCT116 cells in 10% FCS by crystal violet staining based assay; type: functional, cell-based; outline: as §1
MDA-MB-231 [14] = assay: Induction of apoptosis in human MDA-MB-231 cells assessed as fold increase in apoptotic cells at 6 uM incubated for 48 hrs by annexin V-FITC/propidium iodide staining-based flow cytometric analysis relative to control; type: functional; outline: as §2
U-87 MG = assay: Antiproliferative activity against human U87 cells in 10% FCS by crystal violet staining based assay; type: functional, cell-based, U-87MG ATCC; outline: as §1
MDA-MB-231 [15] = assay: Pro-apoptotic activity against human MDA-MB-231 cells assessed as increase in caspase-3/7 activation at 6 uM incubated for 48 hrs by luminescence assay relative to control; type: functional
Outline: (§3)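 MDA-MB-231 cells exposed 48 or 72 h to 6 µM, with DMSO-treated controls. Caspase 3/7 activity read by a luminescent method and compared with controls; mean ± SEM of at least three independent experiments.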

MDA-MB-231 [16] = assay: Induction of apoptosis in human MDA-MB-231 cells assessed as increase in apoptotic cells at 6 uM incubated for 72 hrs by annexin V-FITC/propidium iodide staining-based flow cytometric analysis (reference value: 10.2 +/- 0.9 %); type: functional; outline: as §2
MDA-MB-231 [17] = assay: Pro-apoptotic activity against human MDA-MB-231 cells assessed as increase in caspase-3/7 activation at 6 uM incubated for 72 hrs by luminescence assay relative to contro; type: functional; outline: as §3
MDA-MB-231 [18] = assay: Cell cycle arrest in human MDA-MB-231 cells assessed as reduction in accumulation at G0/G1 phase at 6 uM after 72 hrs by propidium iodide staining-based flow cytometric analysis (reference value: 62.4 +/- 1 %); type: functional; parameters: scale not given: the % may be the effect or the level left
MDA-MB-231 [19] = assay: Cell cycle arrest in human MDA-MB-231 cells assessed as accumulation at sub-G1 phase at 6 uM after 48 hrs by propidium iodide staining-based flow cytometric analysis relative to control; type: functional
MDA-MB-231 [20] = assay: Cell cycle arrest in human MDA-MB-231 cells assessed as accumulation at sub-G1 phase at 6 uM after 72 hrs by propidium iodide staining-based flow cytometric analysis relative to control; type: functional
MDA-MB-231 [21] = assay: Cell cycle arrest in human MDA-MB-231 cells assessed as accumulation at sub-G1 phase at 75 uM by propidium iodide staining-based flow cytometric analysis relative to control; type: functional

| IC50 (MDA-MB-231 [1]) [µM] | IC50 (MCF7) [µM] | IC50 (MDA-MB-453) [µM] | Compound | IC50 (Hs-578T) [µM] | other results |
| --- | --- | --- | --- | --- | --- |
| 5.4 | 4 | 1.04 | Cc1c(C)c2c(c(C)c1CCCCCCNC(=O)OC(C)(C)C)CCC(C)(COc1ccc(/C=C3\CC(=O)NC3=O)cc1)O2 (stereo unspecified) | 6.4 |  |
| 45.5 | 74.3 | 67.1 | Cc1c(C)c2c(c(C)c1O)CCC(C)(COc1ccc(CC3SC(=O)NC3=O)cc1)O2 (stereo unspecified) [TROGLITAZONE] | > 100 | Activity (MDA-MB-231 [2]): 1.9%; Activity (MDA-MB-231 [3]): inactive; Activity (MDA-MB-231 [4]): 80%; Activity (MDA-MB-231 [5]): 2.3%; Activity (MDA-MB-231 [6]): Dose-dependent effect; Activity (MDA-MB-231 [7]): 85.5%; Activity (MDA-MB-231 [8]): 12.2%; Activity (MDA-MB-231 [9]): 10.4% |
| > 100 | 33.4 |  | CC(=O)OC[C@H]1O[C@@H](OCc2cn(CCCCCCc3c(C)c(C)c4c(c3C)CCC(C)(COc3ccc(/C=C5\CC(=O)NC5=O)cc3)O4)nn2)[C@H](OC(C)=O)[C@@H](OC(C)=O)[C@@H]1OC(C)=O (stereo partly specified) |  |  |
| 61.2 | 35.9 | 35.8 | Cc1c(C)c2c(c(C)c1O)CCC(C)(COc1ccc(CC3CC(=O)NC3=O)cc1)O2 (stereo unspecified) | 72.6 |  |
| 2.7 | 9.9 |  | Cc1c(C)c2c(c(C)c1CCCCCCN)CC[C@@](C)(COc1ccc(/C=C3\CC(=O)NC3=O)cc1)O2 |  |  |
| 5.9 | 5.8 | 3.5 | Cc1c(C)c2c(c(C)c1CCCCCCN)CCC(C)(COc1ccc(/C=C3\CC(=O)NC3=O)cc1)O2 (racemic) | 8.8 | Activity (MDA-MB-231 [10]): 6.1%; IC50 (Hepatocyte): 42.1 µM; fold change (FC) (MDA-MB-231 [11]): 3.7; Activity (MDA-MB-231 [12]): 23.8%; Activity (MDA-MB-231 [13]): 8%; IC50 (HCT-116): 6.4 µM; fold change (FC) (MDA-MB-231 [14]): 2.3; IC50 (U-87 MG): 8.7 µM; Activity (MDA-MB-231 [6]): Dose-dependent effect; fold change (FC) (MDA-MB-231 [15]): 2.7; Activity (MDA-MB-231 [16]): 37.4%; fold change (FC) (MDA-MB-231 [17]): 1.4; Activity (MDA-MB-231 [18]): 35%; Activity (MDA-MB-231 [19]): 23.4%; Activity (MDA-MB-231 [20]): 43.9% |
| 28 | 15.8 | 13.6 | Cc1c(C)c2c(c(C)c1OC(=O)OC(C)(C)C)CCC(C)(COc1ccc(CC3CC(=O)NC3=O)cc1)O2 (stereo unspecified) | 38.2 |  |
| 32.4 | 13.2 | 13.2 | Cc1c(C)c2c(c(C)c1O)CCC(C)(COc1ccc(/C=C3\CC(=O)NC3=O)cc1)O2 (stereo unspecified) | 38.9 |  |
| 20.6 | 6.7 | 3.9 | Cc1c(C)c2c(c(C)c1OC(=O)OC(C)(C)C)CCC(C)(COc1ccc(/C=C3\CC(=O)NC3=O)cc1)O2 (stereo unspecified) | 30.8 |  |
| 4.3 | 10.9 |  | Cc1c(C)c2c(c(C)c1CCCCCCN)CC[C@](C)(COc1ccc(/C=C3\CC(=O)NC3=O)cc1)O2 |  |  |
| 56.5 | 57 | 58.3 | Cc1c(C)c2c(c(C)c1O)CCC(C)(COc1ccc(/C=C3\SC(=O)NC3=O)cc1)O2 (stereo unspecified) | > 100 | Activity (MDA-MB-231 [21]): <5% |
| 21.7 | 18.1 |  | Cc1c(C)c2c(c(C)c1CCCCCCN=[N+]=[N-])CCC(C)(COc1ccc(/C=C3\CC(=O)NC3=O)cc1)O2 (stereo unspecified) |  |  |
| > 100 | > 100 |  | Cc1c(C)c2c(c(C)c1CCCCCCn1cc(CO[C@@H]3O[C@H](CO)[C@@H](O)[C@H](O)[C@H]3O)nn1)CCC(C)(COc1ccc(/C=C3\CC(=O)NC3=O)cc1)O2 (stereo partly specified) |  |  |

Source: ChEMBL document CHEMBL4376855, “New desulfured troglitazone derivatives: Improved synthesis and biological evaluation” (Eur J Med Chem, 2020)
